# Experimental data collected from several papers.
# Compare with care: the assays were run in different laboratories.
# Target: TGF-beta receptor type-2 (TGFBR2, Homo sapiens, UniProt P37173)
SMILES,observed,mode,technique,concentration,measurement,result
COc1cc(Nc2ncc(F)c(Nc3ccc4c(n3)NC(=O)C(C)(C)O4)n2)cc(OC)c1OC,binding,,,10 µM,inhibition,75%
CC(C)(C)c1cc(C=C(C#N)C#N)cc(Br)c1O,enzyme activity,inhibitor,,0.5 µM,remaining activity,93.8%
COc1ncccc1-c1cnn2ccc(N3CCN(C(=O)OC(C)C)CC3)nc12,binding,,competition with immobilised ligand,1 µM,remaining binding,100%
N#CC1(c2ccccn2)CCN(Cc2cc(C(=O)O)c(=O)n3ccccc23)CC1,cell-free assay,,competition with immobilised ligand,1 µM,remaining binding,93%
O=c1[nH]c2ccccc2n1C1CCN(Cc2ccc(-c3[nH]c4cc5ncnc5cc4nc3-c3ccccc3)cc2)CC1,cell-free assay,,,0.5 µM,remaining signal,95.5%
Cn1cncc1[C@](O)(COc1ccc(C#N)cc1-c1ccc(OC(F)(F)F)cc1)c1ccc(C#N)cc1,cell-free assay,,competition with immobilised ligand,1 µM,remaining binding,100%
Cc1nn(C)cc1-c1nc2c(N3CCN(Cc4ccc(Cl)cc4)CC3)c(Cl)cnc2[nH]1,binding,,competition with immobilised ligand,1 µM,remaining binding,100%
Nc1ncc(-c2nc(N3CCOCC3)nc(N3CCOCC3)n2)c(C(F)F)n1,cell-free assay,,competition with immobilised ligand,10 µM,remaining binding,69%
